Columns and labels:
Digitaria sanguinalis [1] = assay: Post-emergence herbicidal activity against Digitaria sanguinalis (hairy crabgrass) assessed as growth inhibition at 37.5 g.a.i./ha applied at one-leaf stage measured after 15 days; type: functional; details: 360 h, read-out: GI
Procedure, shortened: (§1)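 Pot-grown weeds sown 5 mm deep in greenhouse clay soil (pH 6.5, 1.7% organic matter, CEC 12.9 cmol/kg) at 22-25 °C. Stock diluted with water and sprayed post-emergence: dicots at 2-leaf stage, monocots at 1-leaf stage. Untreated and DMF solvent controls were included. % growth inhibition was scored visually versus untreated controls after 15 days. Triplicates averaged.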

Amaranthus spinosus = assay: Pre-emergence herbicidal activity against Amaranthus spinosus assessed as growth inhibition at 15 g.a.i./ha applied 24 hr after seeds were sown measured after 15 days; type: functional; details: read-out: GI
Procedure, shortened: (§2)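 Weeds sown 5 mm deep in pots of greenhouse clay soil (pH 6.5, 37.5% clay, CEC 12.9 cmol/kg) and grown at 22-25 °C. Water-diluted formulation was applied pre-emergence 24 h after sowing. Untreated and DMF solvent controls were included. Growth inhibition was visually rated in % against untreated controls after 15 days, as the mean of triplicates.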

Setaria viridis [2] = assay: Post-emergence herbicidal activity against Setaria viridis (green foxtail) assessed as growth inhibition at 37.5 g.a.i./ha applied at one-leaf stage measured after 15 days; type: functional; details: 360 h, read-out: GI; procedure, shortened: as §1
Digitaria sanguinalis [3] = assay: Pre-emergence herbicidal activity against Digitaria sanguinalis (hairy crabgrass) assessed as growth inhibition at 75 g.a.i./ha applied 24 hr after seeds were sown measured after 15 days; type: functional; details: read-out: GI; procedure, shortened: as §2
[4] = (§3) Phytotoxicity against Triticum aestivum (wheat) assessed as growth inhibition at 75 g.a.i/ha pre-emergent application measured after 15 days by greenhouse crop selectivity assay; type: organism-based; details: in vivo, 75 g.a.i/ha, read-out: GI
Procedure, shortened: (§4)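 Pre-emergence greenhouse crop selectivity test on pot-grown plants in clay soil (pH 6.5, 1.7% organic matter, 37.5% clay, CEC 12.9 cmol/kg). Stock solutions were diluted with water and applied at 300, 150, 75 or 37.5 g a.i./ha, in triplicate. After 15 days, phytotoxicity was scored visually against untreated controls as % crop growth inhibition, averaged over the triplicates.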

Abutilon theophrasti [5] = assay: Pre-emergence herbicidal activity against Abutilon theophrasti (velvetleaf) assessed as growth inhibition at 15 g.a.i./ha applied 24 hr after seeds were sown measured after 15 days; type: functional; details: read-out: GI; procedure, shortened: as §2
[6] = system: Brassica rapa subsp. oleifera; assay: Phytotoxicity against Brassica rapa subsp. oleifera assessed as growth inhibition at 37.5 g.a.i/ha pre-emergent application measured after 15 days by greenhouse crop selectivity assay; type: functional; details: pre-emergence, 360 h, read-out: GI
Procedure, shortened: (§5)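 Pot-grown crop in greenhouse clay soil (pH 6.5, 1.7% organic matter, 37.5% clay, CEC 12.9 cmol/kg). Stock diluted with water and applied pre-emergence at 300, 150, 75 or 37.5 g a.i./ha. Cultivated 15 days, then phytotoxicity scored visually as % growth inhibition versus untreated controls. Triplicate treatments, averaged.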

Abutilon theophrasti [7] = assay: Post-emergence herbicidal activity against Abutilon theophrasti (velvetleaf) assessed as growth inhibition at 15 g.a.i./ha applied at two-leaf stage measured after 15 days; type: functional; details: 360 h, read-out: GI; procedure, shortened: as §1
Echinochloa crus-galli = assay: Pre-emergence herbicidal activity against Echinochloa crus-galli (barnyard grass) assessed as growth inhibition at 75 g.a.i./ha applied 24 hr after seeds were sown measured after 15 days; type: functional; details: read-out: GI; procedure, shortened: as §2
Setaria viridis [8] = assay: Pre-emergence herbicidal activity against Setaria viridis (green foxtail) assessed as growth inhibition at 15 g.a.i./ha applied 24 hr after seeds were sown measured after 15 days; type: functional; details: read-out: GI; procedure, shortened: as §2
[9] = system: Brassica rapa subsp. oleifera; assay: Phytotoxicity against Brassica rapa subsp. oleifera assessed as growth inhibition at 300 g.a.i/ha pre-emergent application measured after 15 days by greenhouse crop selectivity assay; type: functional; details: pre-emergence, 360 h, read-out: GI; procedure, shortened: as §5
Oryza sativa = assay: Phytotoxicity against Oryza sativa (rice) assessed as growth inhibition at 7.5 to 60 g.a.i/ha post-emergent application measured after 15 days by greenhouse crop selectivity assay; type: organism-based, L.; details: in vivo, other, 360 h
Procedure, shortened: (§6)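 Postemergence crop selectivity test on pot-grown plants in a greenhouse, in clay soil (pH 6.5, 1.7% organic matter, CEC 12.9 cmol/kg). Stock was diluted with water and sprayed at 60, 30, 15 or 7.5 g a.i./ha, in triplicate. Growth inhibition was rated visually against untreated controls after 15 days and given as the triplicate mean percentage.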

Glycine max [10] = assay: Phytotoxicity against Glycine max (soybean) assessed as growth inhibition at 7.5 to 60 g.a.i/ha post-emergent application measured after 15 days by greenhouse crop selectivity assay; type: organism-based; details: in vivo, other, 360 h; procedure, shortened: as §6
Digitaria sanguinalis [11] = assay: Post-emergence herbicidal activity against Digitaria sanguinalis (hairy crabgrass) assessed as growth inhibition at 7.5 g.a.i./ha applied at one-leaf stage measured after 15 days; type: functional; details: 360 h, read-out: GI; procedure, shortened: as §1
Chenopodium album [12] = assay: Post-emergence herbicidal activity against Chenopodium album assessed as growth inhibition at 37.5 g.a.i./ha applied at two-leaf stage measured after 15 days; type: functional; details: 360 h, read-out: GI; procedure, shortened: as §1
Chenopodium album [13] = assay: Post-emergence herbicidal activity against Chenopodium album assessed as growth inhibition at 7.5 g.a.i./ha applied at two-leaf stage measured after 15 days; type: functional; details: 360 h, read-out: GI; procedure, shortened: as §1
Arachis hypogaea [14] = assay: Phytotoxicity against Arachis hypogaea (peanut) assessed as growth inhibition at 7.5 to 60 g.a.i/ha post-emergent application measured after 15 days by greenhouse crop selectivity assay; type: organism-based; details: in vivo, other, 360 h; procedure, shortened: as §6
Chenopodium album [15] = assay: Pre-emergence herbicidal activity against Chenopodium album assessed as growth inhibition at 7.5 g.a.i./ha applied 24 hr after seeds were sown measured after 15 days; type: functional; details: read-out: GI; procedure, shortened: as §2
Abutilon theophrasti [16] = assay: Post-emergence herbicidal activity against Abutilon theophrasti (velvetleaf) assessed as growth inhibition at 75 g.a.i./ha applied at two-leaf stage measured after 15 days; type: functional; details: 360 h, read-out: GI; procedure, shortened: as §1
Arachis hypogaea [17] = assay: Phytotoxicity against Arachis hypogaea (peanut) assessed as growth inhibition at 300 g.a.i/ha pre-emergent application measured after 15 days by greenhouse crop selectivity assay; type: organism-based; details: in vivo, other, 360 h; procedure, shortened: as §4
Arachis hypogaea [18] = assay: Phytotoxicity against Arachis hypogaea (peanut) assessed as growth inhibition at 150 g.a.i/ha pre-emergent application measured after 15 days by greenhouse crop selectivity assay; type: organism-based; details: in vivo, other, 360 h; procedure, shortened: as §4
[19] = (§7) Phytotoxicity against Zea mays (maize) assessed as growth inhibition at 300 g.a.i/ha pre-emergent application measured after 15 days by greenhouse crop selectivity assay; type: organism-based; details: in vivo, 300 g.a.i/ha, read-out: GI; procedure, shortened: as §4
[20] = system: Brassica rapa subsp. oleifera; assay: Phytotoxicity against Brassica rapa subsp. oleifera assessed as growth inhibition at 7.5 to 60 g.a.i/ha post-emergent application measured after 15 days by greenhouse crop selectivity assay; type: organism-based; details: in vivo, other, 360 h; procedure, shortened: as §6
Arachis hypogaea [21] = assay: Phytotoxicity against Arachis hypogaea (peanut) assessed as growth inhibition at 37.5 g.a.i/ha pre-emergent application measured after 15 days by greenhouse crop selectivity assay; type: organism-based; details: in vivo, other, 360 h; procedure, shortened: as §4
[22] = Phytotoxicity against Triticum aestivum (wheat) assessed as growth inhibition at 150 g.a.i/ha pre-emergent application measured after 15 days by greenhouse crop selectivity assay; type: organism-based; details: in vivo, 150 g.a.i/ha, read-out: GI; procedure, shortened: as §4
Digitaria sanguinalis [23] = assay: Pre-emergence herbicidal activity against Digitaria sanguinalis (hairy crabgrass) assessed as growth inhibition at 15 g.a.i./ha applied 24 hr after seeds were sown measured after 15 days; type: functional; details: read-out: GI; procedure, shortened: as §2
Glycine max [24] = assay: Phytotoxicity against Glycine max (soybean) assessed as growth inhibition at 150 g.a.i/ha pre-emergent application measured after 15 days by greenhouse crop selectivity assay; type: organism-based; details: in vivo, other, 360 h; procedure, shortened: as §4
Triticum aestivum = assay: as §3; type: organism-based; details: in vivo, other, 360 h; procedure, shortened: as §4
Zea mays = assay: as §7; type: organism-based; details: in vivo, other, 360 h; procedure, shortened: as §4

| Structure (SMILES) | inhibition of growth at 37.5 g/ha (Digitaria sanguinalis [1]) [%] | inhibition of growth at 15 g/ha (Amaranthus spinosus) [%] | inhibition of growth at 37.5 g/ha (Setaria viridis [2]) [%] | inhibition of growth at 75 g/ha (Digitaria sanguinalis [3]) [%] | inhibition of growth at 15 g/ha (Abutilon theophrasti [5]) [%] | inhibition of growth at 37.5 g/ha [6] [%] | inhibition of growth at 15 g/ha (Abutilon theophrasti [7]) [%] | inhibition of growth at 75 g/ha (Echinochloa crus-galli) [%] | inhibition of growth at 15 g/ha (Setaria viridis [8]) [%] | inhibition of growth at 300 g/ha [9] [%] | Activity (Oryza sativa) | Activity (Glycine max [10]) | inhibition of growth at 7.5 g/ha (Digitaria sanguinalis [11]) [%] | inhibition of growth at 37.5 g/ha (Chenopodium album [12]) [%] | inhibition of growth at 7.5 g/ha (Chenopodium album [13]) [%] | Activity (Arachis hypogaea [14]) | inhibition of growth at 7.5 g/ha (Chenopodium album [15]) [%] | inhibition of growth at 75 g/ha (Abutilon theophrasti [16]) [%] | growth inhibition (GI) (Arachis hypogaea [17]) | growth inhibition (GI) (Arachis hypogaea [18]) | further results |
| --- | --- | --- | --- | --- | --- | --- | --- | --- | --- | --- | --- | --- | --- | --- | --- | --- | --- | --- | --- | --- | --- |
| C#CCN1C(=O)COc2cc(F)c(N3C(=O)C4=C(CCCC4)C3=O)cc21 [FLUMIOXAZIN] | 95 | 100 | 95 | > 80 | 80 | > 10 | 100 | > 80 | 50 | > 10 | Toxic | Toxic | 80 | 100 | 100 | Toxic | 100 | > 80 | Not Active | Not Active | inhibition at 360 h [4]: > 10%; inhibition at 360 h [19]: > 10%; Activity [20]: Toxic; growth inhibition (GI) (Arachis hypogaea [21]): Not Active; inhibition at 360 h [22]: > 10%; inhibition of growth at 15 g/ha (Digitaria sanguinalis [23]): 50% |
| COC(=O)C(C)N1C(=O)C(C)Oc2cc(F)c(N3C(=O)C4=C(CCCC4)C3=O)cc21 (stereo unspecified) | 60 | 100 | 80 | > 80 | 60 | > 10 | 100 | > 80 | 10 | > 10 | Toxic | Toxic | 10 | 100 | 100 | Toxic | 100 | > 80 | Not Active | Not Active | inhibition at 360 h [4]: > 10%; growth inhibition (GI) (Glycine max [24]): Not Active; inhibition at 360 h [19]: > 10%; Activity [20]: Toxic; growth inhibition (GI) (Arachis hypogaea [21]): Not Active; inhibition at 360 h [22]: > 10%; inhibition of growth at 15 g/ha (Digitaria sanguinalis [23]): 10% |
| CCOC(=O)C(CC)N1C(=O)C(C)Oc2cc(F)c(N3C(=O)C4=C(CCCC4)C3=O)cc21 (stereo unspecified) | 70 | 100 | 70 | > 80 | 40 | > 10 | 100 | > 80 | 0 | > 10 | Toxic | Toxic | 40 | 100 | 100 | Toxic | 100 | > 80 | Not Active | Not Active | growth inhibition (GI) (Triticum aestivum): Not Active; growth inhibition (GI) (Glycine max [24]): Not Active; growth inhibition (GI) (Zea mays): Not Active; Activity [20]: Toxic; growth inhibition (GI) (Arachis hypogaea [21]): Not Active; inhibition of growth at 15 g/ha (Digitaria sanguinalis [23]): 0% |
| CCOC(=O)C(C)N1C(=O)C(C)Oc2cc(F)c(N3C(=O)C4=C(CCCC4)C3=O)cc21 (stereo unspecified) | 50 | 95 | 50 | > 80 | 0 | > 10 | 100 | > 80 | 40 | > 10 | Toxic | Toxic | 20 | 100 | 100 | Toxic | 100 | > 80 | Not Active | Not Active | growth inhibition (GI) (Triticum aestivum): Not Active; growth inhibition (GI) (Glycine max [24]): Not Active; growth inhibition (GI) (Zea mays): Not Active; Activity [20]: Toxic; growth inhibition (GI) (Arachis hypogaea [21]): Not Active; inhibition at 360 h [22]: > 10%; inhibition of growth at 15 g/ha (Digitaria sanguinalis [23]): 40% |
